Activity calls are given as the source filed them.
What was measured:
[1] = Selectivity ratio of Ki for delta opioid receptor to Ki for mu opioid receptor
[2] = Selectivity ratio of Ki for kappa opioid receptor to Ki for mu opioid receptor
Mu-type opioid receptor [3] = molecular target: T1, Mu-type opioid receptor (Homo sapiens, UniProt P35372); experiment: Agonist activity at mu opioid receptor expressed in CHO cells assessed as stimulation of [35S]-GTP-gammaS binding relative to DAMGO; format: cell-based
[4] = molecular target: T2, Kappa-type opioid receptor (Homo sapiens, UniProt P41145); experiment: Agonist activity at kappa opioid receptor expressed in CHO cells assessed as stimulation of [35S]-GTP-gammaS binding; format: functional, cell-based
Procedure, shortened: (§1)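 GTP[γS] functional assay in membranes of CHO cells expressing the cloned opioid receptor. Membrane protein 10 μg incubated at 30 °C with varying drug concentrations and 0.1 nM 35S-GTP[γS]: μ with 10 μM GDP for 2 h; κ and δ with 20 μM GDP for 1.5 h. Nonspecific binding defined with 10 μM unlabeled GTP[γS].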

[5] = molecular target: T2, Kappa-type opioid receptor; experiment: Agonist activity at kappa opioid receptor expressed in CHO cells assessed as stimulation of [35S]-GTP-gammaS binding relative to U50,488H; format: functional, cell-based
Mu-type opioid receptor [6] = molecular target: T1, Mu-type opioid receptor; details: CHO; 100 nM
Mus musculus [7] = experiment: Antinociceptive activity in Swiss-Webster mouse assessed as thermal-stimulus induced tail flick latency at 10 mg/kg; format: functional
Procedure, shortened: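 Male Swiss-Webster mice, 25–30 g, allowed 18 h to recover from transport. Warm-water tail flick, bath at 56 ± 0.1 °C; only mice with 2–4 s baseline latency used. Latency retested after drug at the appropriate time, 10 s cutoff. Expressed as %MPE = [(test − control latency)/(10 − control latency)] × 100, calculated per mouse, at least six mice per drug.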

[8] = molecular target: T3, Delta-type opioid receptor (Homo sapiens, UniProt P41143); experiment: Displacement of [3H]NTI from delta opioid receptor expressed in CHO cells after 1 hr; format: cell-based
Mu-type opioid receptor [9] = molecular target: T1, Mu-type opioid receptor; experiment: Displacement of [3H]Naloxone from mu opioid receptor expressed in CHO cells after 1 hr; format: cell-based
[10] = molecular target: T2, Kappa-type opioid receptor; experiment: Displacement of [3H]DPN from kappa opioid receptor expressed in CHO cells after 1 hr; format: cell-based
Mu-type opioid receptor [11] = molecular target: T1, Mu-type opioid receptor; experiment: Agonist activity at mu opioid receptor expressed in CHO cells assessed as stimulation of [35S]-GTP-gammaS binding; format: cell-based; procedure, shortened: as §1
Mus musculus [12] = experiment: Toxicity in morphine-pelleted Swiss-Webster mouse assessed as diarrhea up to 10 mg/kg, sc; format: organism-based; set-up: dose 10 mg/kg, route subcutaneous; details: in vivo
[13] = molecular target: T3, Delta-type opioid receptor; experiment: Agonist activity at delta opioid receptor expressed in CHO cells assessed as stimulation of [35S]-GTP-gammaS binding relative to SNC80; format: functional, cell-based
Mus musculus [14] = experiment: Inhibition of morphine-induced decrease in gastrointestinal motility in sc dosed morphine-pelleted Swiss-Webster mouse; format: functional
Mus musculus [15] = experiment: Inhibition of morphine-induced decrease in gastrointestinal motility in Swiss-Webster mouse at 10 mg/kg, sc; format: functional, organism-based; set-up: dose 10 mg/kg
Procedure, shortened: (§2)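 GI transit assay in male Swiss-Webster mice, groups of four or six. Compound or saline was given sc at time zero, then morphine (2 or 10 mg/kg) sc 5 min later. A charcoal meal was gavaged 20 min after morphine. Mice were killed 30 min after the meal, and charcoal distance was expressed as a percentage of small-intestine length from pylorus to cecum. Significance was tested by one-way ANOVA with Dunnett's test.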

Mus musculus [16] = experiment: Inhibition of morphine-induced antinociceptive activity in Swiss-Webster mouse assessed as thermal-stimulus induced tail flick latency up to 30 mg/kg; format: functional, organism-based; set-up: dose 30 mg/kg
Mus musculus [17] = experiment: Inhibition of morphine-induced decrease in gastrointestinal motility in morphine-pelleted Swiss-Webster mouse at 0.3 to 10 mg/kg, sc; format: functional, organism-based
Mus musculus [18] = experiment: Effect on gastrointestinal motility in Swiss-Webster mouse at 10 mg/kg, sc; format: functional, organism-based; set-up: dose 10 mg/kg
Mus musculus [19] = experiment: Antinociceptive activity in Swiss-Webster mouse assessed as thermal-stimulus induced tail flick latency at 3 mg/kg relative to morphine; format: functional
Procedure, shortened: (§3)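 Warm-water tail flick test in male Swiss-Webster mice (25–30 g) with a 56 ± 0.1 °C bath. Only mice with a 2–4 s baseline latency were used, and a 10 s cutoff was applied. Latency was read after drug treatment. %MPE = [(test − control latency)/(10 − control latency)] × 100, computed per mouse with at least six mice per drug.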

Caco-2 = experiment: Apparent permeability of the compound across human Caco2 cells; format: ADME, cell-based
Procedure, shortened: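 Caco-2 cells (passages 45–47) grown 22 days on 0.4 μm Transwell filters seeded at 80 000 cells/cm2, in DMEM with 10% FBS, antibiotics and nonessential amino acids. Drug in HEPES-buffered (10 mM) HBSS was added apically or basolaterally, and the receiver side was sampled up to 2 h. Samples were quantified by HPLC-UV. Papp = J/(A·Ci).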

[20] = molecular target: T3, Delta-type opioid receptor; experiment: Agonist activity at delta opioid receptor expressed in CHO cells assessed as stimulation of [35S]-GTP-gammaS binding; format: functional, cell-based; procedure, shortened: as §1
Mus musculus [21] = experiment: Antinociceptive activity in Swiss-Webster mouse assessed as thermal-stimulus induced tail flick latency at 10 mg/kg relative to morphine; format: functional; procedure, shortened: as §3
Mus musculus [22] = experiment: Inhibition of morphine-induced antinociceptive activity in Swiss-Webster mouse assessed as thermal-stimulus induced tail flick latency at 10 mg/kg; format: functional, organism-based; set-up: dose 10 mg/kg
Mus musculus [23] = experiment: Inhibition of morphine-induced decrease in gastrointestinal motility in sc dosed Swiss-Webster mouse; format: functional; procedure, shortened: as §2

T1 sequence (P35372 whole entry): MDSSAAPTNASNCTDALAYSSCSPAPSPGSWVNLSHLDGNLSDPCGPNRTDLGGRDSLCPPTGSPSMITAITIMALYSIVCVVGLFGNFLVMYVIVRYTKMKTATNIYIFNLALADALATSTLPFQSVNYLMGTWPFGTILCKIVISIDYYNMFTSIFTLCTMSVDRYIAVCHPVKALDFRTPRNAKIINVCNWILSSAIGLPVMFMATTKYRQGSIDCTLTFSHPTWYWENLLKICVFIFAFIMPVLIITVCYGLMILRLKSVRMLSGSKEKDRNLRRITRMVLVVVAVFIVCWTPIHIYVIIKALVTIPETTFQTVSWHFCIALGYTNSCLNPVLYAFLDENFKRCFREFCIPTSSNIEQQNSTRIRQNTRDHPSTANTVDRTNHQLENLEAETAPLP
T2 sequence (P41145 whole entry): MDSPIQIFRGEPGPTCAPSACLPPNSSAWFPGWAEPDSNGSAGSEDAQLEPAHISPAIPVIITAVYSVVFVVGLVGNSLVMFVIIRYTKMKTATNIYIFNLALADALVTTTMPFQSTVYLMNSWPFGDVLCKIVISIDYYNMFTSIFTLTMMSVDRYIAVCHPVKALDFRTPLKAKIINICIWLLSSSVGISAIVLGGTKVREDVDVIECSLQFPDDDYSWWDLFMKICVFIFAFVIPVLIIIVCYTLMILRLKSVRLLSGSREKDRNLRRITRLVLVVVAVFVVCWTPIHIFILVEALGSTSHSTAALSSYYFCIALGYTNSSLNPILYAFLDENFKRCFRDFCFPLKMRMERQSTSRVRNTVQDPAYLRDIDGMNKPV
T3 sequence (P41143 whole entry): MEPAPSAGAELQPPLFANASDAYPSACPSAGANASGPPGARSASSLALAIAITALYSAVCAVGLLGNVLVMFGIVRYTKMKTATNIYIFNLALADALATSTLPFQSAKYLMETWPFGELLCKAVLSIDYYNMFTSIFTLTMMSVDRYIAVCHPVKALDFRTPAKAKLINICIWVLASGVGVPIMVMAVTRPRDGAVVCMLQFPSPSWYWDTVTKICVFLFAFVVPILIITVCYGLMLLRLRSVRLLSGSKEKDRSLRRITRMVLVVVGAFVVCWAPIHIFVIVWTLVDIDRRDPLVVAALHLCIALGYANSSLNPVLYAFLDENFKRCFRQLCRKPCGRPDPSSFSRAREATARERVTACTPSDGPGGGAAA

For O=C(N[C@@H]1CC[C@@]2(O)[C@H]3Cc4ccc(O)c5c4[C@@]2(CCN3CC2CC2)[C@H]1O5)c1ccncc1Br, the Ratio Ki [1] was 285, the Ratio Ki [2] was 6 and the Emax (Mu-type opioid receptor [3]) was 23.2%.
Work on O=C(N[C@@H]1CC[C@@]2(O)[C@H]3Cc4ccc(O)c5c4[C@@]2(CCN3CC2CC2)[C@H]1O5)c1ccncc1 yielded an EC50 [4] of 28.8 nM and an Emax [5] of 45.5%.
In the case of Cc1cc(C(=O)N[C@@H]2CC[C@@]3(O)[C@H]4Cc5ccc(O)c6c5[C@@]3(CCN4CC3CC3)[C@H]2O6)ccn1, the Ratio Ki [1] is reported as 232, the Ratio Ki [2] is reported as 1.5 and the Emax (Mu-type opioid receptor [3]) is reported as 43.3%.
In the case of C[C@@H](O)[C@H](NC(=O)[C@H]1NC(=O)[C@H]([C@@H](C)O)NC(=O)[C@H](CCCNC(=N)N)NC(=O)[C@@H](Cc2c[nH]c3ccccc23)NC(=O)[C@H](Cc2ccc(O)cc2)NC(=O)[C@@H](NC(=O)[C@H](N)Cc2ccccc2)CSSC1(C)C)C(N)=O, the Emax (Mu-type opioid receptor [6]) is reported as 1.99%.
In the case of CN1CC[C@]23c4c5ccc(O)c4O[C@H]2[C@@H](O)C=C[C@H]3[C@H]1C5 [MORPHINE], the MPE (Mus musculus [7]) is reported as 100%.
Work on O=C(N[C@@H]1CC[C@@]2(O)[C@H]3Cc4ccc(O)c5c4[C@@]2(CCN3CC2CC2)[C@H]1O5)c1ccnc(Br)c1 yielded a Ratio Ki [1] of 276, a Ratio Ki [2] of 0.3 and an Emax (Mu-type opioid receptor [3]) of 50.8%.
C[N@+]1(CC2CC2)CC[C@]23c4c5ccc(O)c4O[C@H]2C(=O)CC[C@@]3(O)[C@H]1C5 showed a Ratio Ki [1] of 24 and a Ratio Ki [2] of 10.
With COc1cc(C(=O)N[C@@H]2CC[C@@]3(O)[C@H]4Cc5ccc(O)c6c5[C@@]3(CCN4CC3CC3)[C@H]2O6)ccn1 the Ki [8] was 160 nM, the Ki (Mu-type opioid receptor [9]) was 0.6 nM and the Ki [10] was 0.46 nM. The Ratio Ki [1] was 267, the Ratio Ki [2] was 0.8 and the Emax (Mu-type opioid receptor [3]) was 25.3%. It also gave an EC50 (Mu-type opioid receptor [11]) of 7.89 nM.
Work on CN1CCC(C(=O)N[C@@H]2CC[C@@]3(O)[C@H]4Cc5ccc(O)c6c5[C@@]3(CCN4CC3CC3)[C@H]2O6)CC1 yielded a Ratio Ki [1] of 2970, a Ratio Ki [2] of 7.5 and an Emax (Mu-type opioid receptor [3]) of 37.2%.
O=C(CCc1ccncc1)N[C@@H]1CC[C@@]2(O)[C@H]3Cc4ccc(O)c5c4[C@@]2(CCN3CC2CC2)[C@H]1O5 gave a Ratio Ki [1] of 516, a Ratio Ki [2] of 2.9 and an Emax (Mu-type opioid receptor [3]) of 22.6%.
O=C(Cc1ccncc1)N[C@@H]1CC[C@@]2(O)[C@H]3Cc4ccc(O)c5c4[C@@]2(CCN3CC2CC2)[C@H]1O5 showed a Ratio Ki [1] of 1020, a Ratio Ki [2] of 10.6 and an Emax (Mu-type opioid receptor [3]) of 32.8%.
With O=C(CNC(=O)c1ccncc1)N[C@@H]1CC[C@@]2(O)[C@H]3Cc4ccc(O)c5c4[C@@]2(CCN3CC2CC2)[C@H]1O5 the Activity (Mus musculus [12]) was “Non-toxic”, the EC50 [4] was 25 nM and the Emax [13] was 84.3%. The ED50 (Mus musculus [14]) was 0.08 mg/kg, the inhibition (Mus musculus [15]) was “inactive” and the inhibition (Mus musculus [16]) was “inactive”. For the same compound, the inhibition (Mus musculus [17]) was “Active”, the Emax [5] was 23.5% and the Emax (Mu-type opioid receptor [3]) was 22.6%. For the same compound, the Activity (Mus musculus [18]) was “Active”, the MPE (Mus musculus [19]) was 11.2% and the Papp (Caco-2) was “permeable”. For the same compound, the EC50 [20] was 19 nM.
Work on O=C(N[C@@H]1CC[C@@]2(O)[C@H]3Cc4ccc(O)c5c4[C@@]2(CCN3CC2CC2)[C@H]1O5)c1ccncc1Cl yielded a Ratio Ki [1] of 746, a Ratio Ki [2] of 30 and an Emax (Mu-type opioid receptor [3]) of 24.9%.
For Cc1cnccc1C(=O)N[C@@H]1CC[C@@]2(O)[C@H]3Cc4ccc(O)c5c4[C@@]2(CCN3CC2CC2)[C@H]1O5, the Activity (Mus musculus [12]) was “Non-toxic”, the EC50 [4] was 26.4 nM and the MPE (Mus musculus [21]) was 4.4%. For the same compound, the Emax [13] was 90.2%, the inhibition (Mus musculus [22]) was “inactive” and the Ratio Ki [1] was 470. The ED50 (Mus musculus [14]) was 0.03 mg/kg, the inhibition (Mus musculus [14]) was “Dose-dependent effect” and the ED50 (Mus musculus [23]) was 7.85 mg/kg. The Ratio Ki [2] was 166, the inhibition (Mus musculus [15]) was “Active” and the Emax [5] was 31.4%. The Emax (Mu-type opioid receptor [3]) was 30.6%, the Activity (Mus musculus [18]) was “Active” and the Papp (Caco-2) was “permeable”. The EC50 [20] was 38.6 nM.
With O=C(N[C@@H]1CC[C@@]2(O)[C@H]3Cc4ccc(O)c5c4[C@@]2(CCN3CC2CC2)[C@H]1O5)c1ccnnc1 the Ki [8] was 420 nM, the Ki (Mu-type opioid receptor [9]) was 2.07 nM and the Ki [10] was 1.57 nM. The Ratio Ki [1] was 203, the Ratio Ki [2] was 0.7 and the Emax (Mu-type opioid receptor [3]) was 27.6%. It also gave an EC50 (Mu-type opioid receptor [11]) of 28.3 nM.
With N#Cc1cc(C(=O)N[C@@H]2CC[C@@]3(O)[C@H]4Cc5ccc(O)c6c5[C@@]3(CCN4CC3CC3)[C@H]2O6)ccn1 the Ki [8] was 75.3 nM, the Ki (Mu-type opioid receptor [9]) was 1.25 nM and the Ki [10] was 0.13 nM. For the same compound, the Ratio Ki [1] was 60, the Ratio Ki [2] was 0.1 and the Emax (Mu-type opioid receptor [3]) was 43.1%. The EC50 (Mu-type opioid receptor [11]) was 10 nM.
Compound COc1cnccc1C(=O)N[C@@H]1CC[C@@]2(O)[C@H]3Cc4ccc(O)c5c4[C@@]2(CCN3CC2CC2)[C@H]1O5 has a Ki [8] of 104 nM, a Ki (Mu-type opioid receptor [9]) of 0.43 nM and a Ki [10] of 4.28 nM. It also gave a Ratio Ki [1] of 242 and a Ratio Ki [2] of 10.
In the case of O=C(N[C@@H]1CC[C@@]2(O)[C@H]3Cc4ccc(O)c5c4[C@@]2(CCN3CC2CC2)[C@H]1O5)c1ccnc(Cl)c1, the Ratio Ki [1] is reported as 6110, the Ratio Ki [2] is reported as 1.5 and the Emax (Mu-type opioid receptor [3]) is reported as 58.2%.
